Experimental data: article PMC11362799 (The Journal of Biological Chemistry, 2024)

Biological target: T1, human Gal-4C (Homo sapiens, UniProt P56470)
T1 sequence (P56470 179-323): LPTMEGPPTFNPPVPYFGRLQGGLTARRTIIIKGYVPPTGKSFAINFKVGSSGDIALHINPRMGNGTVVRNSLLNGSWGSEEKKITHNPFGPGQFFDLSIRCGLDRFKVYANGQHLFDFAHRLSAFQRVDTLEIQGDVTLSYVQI
Assay: Competitive solid-phase assay: Gal-4C binding to immobilized asialofetuin
Procedure, shortened: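 Human Gal-4C (residues 179–323, C-terminal His-tag, E. coli BL21) at 60 μg/ml final was preincubated 2 h at 37 °C with serially diluted glycan inhibitors; lactose was the reference. Mixtures went onto wells coated overnight at 4 °C with 10 µg/ml ASF (carbonate, pH 9.6) and BSA-blocked, for 2 h at 37 °C. Detection: biotinylated anti-Gal-4, HRP-streptavidin, TMB, A450. Values are means ± SEM from a representative of three experiments.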

Work on `OC[C@H]1O[C@@H](O[C@H]2[C@H](O)[C@@H](O)C(O)O[C@@H]2CO)[C@H](O)[C@@H](O)[C@H]1O` (mixture of isomers) [lactose] yielded an IC50 of 7 mM.
